The source made the active and inactive calls. The rule behind the calls is not given here.
Tests used:
[1] = tested on: Trypanosoma cruzi; assay: Antitrypanosomal activity against Trypanosoma cruzi infected in African green monkey Vero cells assessed as reduction in number of trypomastigotes measured up to 10 days by Giemsa staining based hemocytometry; format: functional; settings: time day <=10
Procedure, shortened: (§1)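 Vero cells infected with metacyclic forms (10:1) were exposed to one concentration per compound immediately after infection for 12 h at 37 °C, 5% CO2. After washing, cultures were kept 10 days with fresh medium every 48 h. Every 48 h, % infected cells and amastigotes per infected cell (200 Giemsa-stained cells) and medium trypomastigotes (Neubauer) were scored. Means of three experiments.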

[2] = tested on: Trypanosoma cruzi; assay: Antitrypanosomal activity against Trypanosoma cruzi infected in African green monkey Vero cells assessed as reduction in number of amastigotes per infected cell measured up to 10 days by Giemsa staining based hemocytometry; format: functional; settings: time day <=10; procedure, shortened: as §1
[3] = tested on: Trypanosoma cruzi; assay: Antitrypanosomal activity against Trypanosoma cruzi infected in African green monkey Vero cells assessed as reduction in infection rate measured up to 10 days by Giemsa staining based hemocytometry; format: functional; settings: time day <=10; procedure, shortened: as §1
[4] = tested on: Trypanosoma cruzi; assay: Antitrypanosomal activity against Trypanosoma cruzi Arequipa epimastigote forms incubated for 72 hrs by hemocytometry; format: functional, organism-based
Procedure, shortened: (§2)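 Epimastigotes grown in MTL medium with 10% inactivated FBS at 28 °C. Compounds were dissolved in DMSO (0.01% v/v) and added at 0.1–100 µM for 72 h. Parasites were counted in a Neubauer chamber. IC50 (50% growth inhibition) was derived by linear regression of Kc values. Values are averages of four determinations.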

[5] = tested on: Trypanosoma cruzi; assay: Antitrypanosomal activity against Trypanosoma cruzi Arequipa amastigote forms infected in African green monkey Vero cells incubated for 72 hrs by Giemsa staining based micrscopy; format: functional, organism-based
Procedure, shortened: (§3)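 Vero cells (RPMI, 10% inactivated FBS, 37 °C, 5% CO2) were seeded at 1×10^4/well on coverslips and cultured 2 days. They were infected 24 h with metacyclic forms at 10:1. After washing off free parasites, drugs were added at 0.1–100 µM for 72 h. Slides were methanol-fixed and Giemsa-stained; amastigotes were counted in 200 host cells versus untreated. IC50 was calculated.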

[6] = tested on: Trypanosoma cruzi; assay: Antitrypanosomal activity against Trypanosoma cruzi Arequipa trypomastigote froms infected in mouse blood incubated for 24 hrs by Neubauer chamber based assay; format: functional, organism-based
Procedure, shortened: (§4)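 Mouse blood taken at peak parasitemia (day 7) was diluted with uninfected blood to 4×10^6 trypomastigotes/mL, then 1:2 in RPMI 1640. Drugs from DMSO stocks were added at 1, 10, 25, 50 and 100 µM and incubated 24 h at 4–8 °C. Parasites were counted in a Neubauer chamber in triplicate. IC50 was calculated versus control.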

[7] = tested on: Trypanosoma cruzi; assay: Antitrypanosomal activity against Trypanosoma cruzi Tulahuen epimastigote forms incubated for 72 hrs by hemocytometry; format: functional, organism-based; procedure, shortened: as §2
[8] = tested on: Trypanosoma cruzi; assay: Antitrypanosomal activity against Trypanosoma cruzi Tulahuen amastigote forms infected in African green monkey Vero cells incubated for 72 hrs by Giemsa staining based micrscopy; format: functional, organism-based; procedure, shortened: as §3
[9] = tested on: Trypanosoma cruzi; assay: Antitrypanosomal activity against Trypanosoma cruzi Tulahuen trypomastigote froms infected in mouse blood incubated for 24 hrs by Neubauer chamber based assay; format: functional, organism-based; procedure, shortened: as §4
[10] = tested on: Trypanosoma cruzi; assay: Antitrypanosomal activity against Trypanosoma cruzi SN3 epimastigote forms incubated for 72 hrs by hemocytometry; format: functional, organism-based; settings: SN3, 72 h; procedure, shortened: as §2
[11] = tested on: Trypanosoma cruzi; assay: Antitrypanosomal activity against Trypanosoma cruzi SN3 amastigote forms infected in African green monkey Vero cells incubated for 72 hrs by Giemsa staining based micrscopy; format: functional, organism-based; procedure, shortened: as §3
[12] = tested on: Trypanosoma cruzi; assay: Antitrypanosomal activity against Trypanosoma cruzi SN3 trypomastigote froms infected in mouse blood incubated for 24 hrs by Neubauer chamber based assay; format: functional, organism-based; procedure, shortened: as §4
[13] = tested on: Vero; assay: Cytotoxicity in African green monkey Vero cells incubated for 72 hrs; format: cell-based; settings: Chlorocebus sabaeus
[14] = tested on: Trypanosoma cruzi; assay: Antitrypanosomal activity against Trypanosoma cruzi Arequipa trypomastigotes infected in BALB/c mouse assessed as reduction in parasitemia measured during acute phase (days 0 to 40 post infection) at 50 to 100 mg/kg, po dosed on alternating days (7 to 15 days post infection); format: functional, organism-based; settings: dose 50-100 mg/kg
Procedure, shortened: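 Female BALB/c mice (8–10 weeks, 25–30 g; groups of six) were infected i.p. with 5×10^5 Arequipa blood trypomastigotes. Dosing was oral, 50 or 100 mg/kg/day, on 5 alternating days (days 7–15 pi), alongside untreated and reference-drug groups. Parasitemia was counted in 5 µL mandibular-vein blood by Neubauer chamber through day 40 pi. Data are means ± SD of six mice.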

[15] = tested on: Trypanosoma cruzi; assay: Antitrypanosomal activity against Trypanosoma cruzi Arequipa trypomastigotes infected in BALB/c mouse assessed as reduction in mouse mortality measured during acute phase (days 0 to 40 post infection) at 50 to 100 mg/kg, po dosed on alternating days (7 to 15 days post infection); format: functional, organism-based; settings: dose 50-100 mg/kg
[16] = tested on: Trypanosoma cruzi; assay: Antitrypanosomal activity against Trypanosoma cruzi Arequipa trypomastigotes infected in BALB/c mouse assessed as parasitemia re-activation level measured during chronic phase ( day 90 post infection) at 100 mg/kg, po dosed on alternating days (7 to 15 days post infection) relative to acute phase infection (reference value: […]%); format: functional
[17] = tested on: Trypanosoma cruzi; assay: Antitrypanosomal activity against Trypanosoma cruzi Arequipa trypomastigotes infected in BALB/c mouse assessed as reduction in parasitemia level in adipose tissue measured during acute phase (days 0 to 40 post infection) at 100 mg/kg, po dosed on alternating days (7 to 15 days post infection) by PCR analysis; format: functional, organism-based
[18] = tested on: Trypanosoma cruzi; assay: Antitrypanosomal activity against Trypanosoma cruzi Arequipa trypomastigotes infected in BALB/c mouse assessed as reduction in parasitemia level in brain measured during acute phase (days 0 to 40 post infection) at 100 mg/kg, po dosed on alternating days (7 to 15 days post infection) by PCR analysis; format: functional, organism-based
[19] = tested on: Trypanosoma cruzi; assay: Antitrypanosomal activity against Trypanosoma cruzi Arequipa trypomastigotes infected in BALB/c mouse assessed as reduction in parasitemia level in heart measured during acute phase (days 0 to 40 post infection) at 50 to 100 mg/kg, po dosed on alternating days (7 to 15 days post infection) by PCR analysis; format: functional, organism-based; settings: dose 50-100 mg/kg
[20] = tested on: Trypanosoma cruzi; assay: Antitrypanosomal activity against Trypanosoma cruzi Arequipa trypomastigotes infected in BALB/c mouse assessed as reduction in parasitemia level in heart measured during acute phase (days 0 to 40 post infection) at 100 mg/kg, po dosed on alternating days (7 to 15 days post infection) by PCR analysis; format: functional, organism-based
[21] = tested on: Trypanosoma cruzi; assay: Antitrypanosomal activity against Trypanosoma cruzi Arequipa trypomastigotes infected in BALB/c mouse assessed as reduction in parasitemia level in esophagus measured during acute phase (days 0 to 40 post infection) at 100 mg/kg, po dosed on alternating days (7 to 15 days post infection) by PCR analysis; format: functional, organism-based
[22] = tested on: Trypanosoma cruzi; assay: Antitrypanosomal activity against Trypanosoma cruzi Arequipa trypomastigotes infected in BALB/c mouse assessed as reduction in parasitemia level in stomach measured during acute phase (days 0 to 40 post infection) at 100 mg/kg, po dosed on alternating days (7 to 15 days post infection) by PCR analysis; format: functional, organism-based
[23] = tested on: Trypanosoma cruzi; assay: Antitrypanosomal activity against Trypanosoma cruzi Arequipa trypomastigotes infected in BALB/c mouse assessed as reduction in parasitemia level in bone marrow measured during acute phase (days 0 to 40 post infection) at 100 mg/kg, po dosed on alternating days (7 to 15 days post infection) by PCR analysis; format: functional, organism-based
[24] = tested on: Trypanosoma cruzi; assay: Antitrypanosomal activity against Trypanosoma cruzi Arequipa trypomastigotes infected in BALB/c mouse assessed as reduction in parasitemia level in muscle measured during acute phase (days 0 to 40 post infection) at 100 mg/kg, po dosed on alternating days (7 to 15 days post infection) by PCR analysis; format: functional, organism-based
[25] = tested on: Trypanosoma cruzi; assay: Antitrypanosomal activity against Trypanosoma cruzi Arequipa trypomastigotes infected in BALB/c mouse assessed as reduction in parasitemia level in lung measured during acute phase (days 0 to 40 post infection) at 100 mg/kg, po dosed on alternating days (7 to 15 days post infection) by PCR analysis; format: functional, organism-based
[26] = tested on: Trypanosoma cruzi; assay: Antitrypanosomal activity against Trypanosoma cruzi Arequipa trypomastigotes infected in BALB/c mouse assessed as reduction in splenomegaly by measuring weight percent of spleens […] at 50 mg/kg, po dosed on alternating days (7 to 15 days post infection) by PCR analysis (reference value: 1.603%); format: functional; parameters: scale not given: the % may be the effect or the level left
[27] = tested on: Trypanosoma cruzi; assay: Antitrypanosomal activity against Trypanosoma cruzi Arequipa trypomastigotes infected in BALB/c mouse assessed as reduction in splenomegaly by measuring weight percent of spleens […] at 100 mg/kg, po dosed on alternating days (7 to 15 days post infection) by PCR analysis (reference value: 1.603%); format: functional
[28] = tested on: Trypanosoma cruzi; assay: Inhibition of Trypanosoma cruzi Arequipa Fe-SOD at <50 uM by NBT dye based spectrophotometry; settings: dose microM <50
Procedure, shortened: (§5)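 Fe-SOD source: Arequipa epimastigote homogenate (STE buffer pH 7.8, sonication, centrifugation, supernatant; protein by Bradford); CuZn-SOD was commercial human erythrocyte enzyme. Activity was measured as NBT reduction by superoxide in 50 mM potassium phosphate pH 7.8, with compounds at 5 concentrations (1–100 µM). A560 was read before and after 10 min under lamp light with stirring. Three rate determinations; Newman–Keuls test.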

[29] = target: T1, Superoxide dismutase [Cu-Zn] (Homo sapiens, UniProt P00441); assay: Inhibition of human erythrocyte CuZn-SOD at 100 uM by NBT dye based spectrophotometry; procedure, shortened: as §5
T1 sequence (P00441 whole entry): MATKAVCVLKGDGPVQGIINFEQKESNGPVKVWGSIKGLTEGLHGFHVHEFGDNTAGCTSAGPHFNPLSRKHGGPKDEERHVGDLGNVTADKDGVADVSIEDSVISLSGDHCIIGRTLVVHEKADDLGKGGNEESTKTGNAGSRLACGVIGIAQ

[30] = Inhibition of Trypanosoma cruzi Arequipa Fe-SOD by NBT dye based spectrophotometry; procedure, shortened: as §5
[31] = tested on: Trypanosoma cruzi; assay: Inhibition of Trypanosoma cruzi Arequipa Fe-SOD at 50 uM by NBT dye based spectrophotometry; procedure, shortened: as §5
[32] = target: T1, Superoxide dismutase [Cu-Zn]; assay: Inhibition of human erythrocyte CuZn-SOD at 50 uM by NBT dye based spectrophotometry; procedure, shortened: as §5
[33] = target: T1, Superoxide dismutase [Cu-Zn]; assay: Inhibition of human erythrocyte CuZn-SOD by NBT dye based spectrophotometry; procedure, shortened: as §5
[34] = Selectivity index, ratio of IC50 for cytotoxicity in African green monkey Vero cells to IC50 for antitrypanosomal activity against Trypanosoma cruzi […] amastigote forms; format: toxicity, cell-based; settings: read-out: Ratio IC50
[35] = Selectivity index, ratio of IC50 for cytotoxicity in African green monkey Vero cells to IC50 for antitrypanosomal activity against Trypanosoma cruzi […] epimastigote forms

SMILES	inhibition (INH) [1] [%]	inhibition (INH) [2] [%]	inhibition (INH) [3] [%]	IC50 [4] [µM]	IC50 [5] [µM]	IC50 [6] [µM]	IC50 [7] [µM]	IC50 [8] [µM]	IC50 [9] [µM]	IC50 [10] [µM]	IC50 [11] [µM]	IC50 [12] [µM]	IC50 [13] [µM]	Activity [14]	Activity [15]	Activity [16] [%]	Activity [17]	Activity [18]	Activity [19]	Activity [20]	also measured
O=C(CCN1CCN(c2ccc([N+](=O)[O-])cc2C(F)(F)F)CC1)c1csc2ccccc12	64	74	76	26	10.8	20.3	50.3	22.8	2.5	179	72.9	33	2850	Active	Active	0	Active	Active	Active	Active	Activity [21]: Active; Activity [22]: Active; Activity [23]: Active; Activity [24]: Active; Activity [25]: Active; Activity [26]: 1.171%; Spleen weight percent [27]: 0.892%; inhibition [28]: 100%; inhibition [29]: inactive; IC50 [30]: 71.1 µM
O=C(CCN1CCN(c2ccc([N+](=O)[O-])cc2)CC1)c1csc2ccccc12	59	45	59	77.7	11.7	35.9	35.5	19.8	0.5	41.4	20.7	18.6	1710	Active	Active	0	Active	Active	Active	Active	Activity [21]: Active; Activity [22]: Active; Activity [23]: Active; Activity [24]: Active; Activity [25]: Active; Activity [26]: 1.174%; Spleen weight percent [27]: 0.729%; inhibition [31]: 100%; inhibition [32]: 100%; IC50 [30]: 7.8 µM; IC50 [33]: 46.6 µM
O=C(CCN1CCN(c2cccc(C(F)(F)F)c2)CC1)c1ccsc1				28	18.6	26.8	28	20.2	22.3	12.8	5.7	4.6	4.8								selectivity ratio [34]: 1; selectivity ratio [35]: 1

From ChEMBL document CHEMBL4680103, “In Vitro and in Vivo Anti-Trypanosoma cruzi Activity of New Arylamine Mannich Base-Type Derivatives” (J Med Chem, 2016)
